From ChEMBL document CHEMBL1158125, “seco-Cycloartane triterpenes from Gardenia aubryi” (J Nat Prod, 2006)
Structures can show the parent of a compound that is named as a salt.

Assays:
Format in all cases: functional, cell-based
[1] = system: PC-3; assay: Cytotoxicity against human PC-3 cells after 48 hrs by MTT assay; settings: PC-3, 48 h
Outline: (§1)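 Cells grown in DMEM with penicillin (100 U/mL), streptomycin (100 μg/mL) and 10% FBS at 37 °C, 5% CO2, and seeded at 5000 cells/well. After 24 h, compounds were added diluted in DMSO and left for 48 h. Medium was then replaced with MTT (1 mg/mL final, serum-free phenol-red-free RPMI) for 4 h. Formazan was dissolved in isopropanol and read at 550 nm (reference 690 nm). IC50 reported.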

[2] = system: MCF7; assay: Cytotoxicity against human MCF7 cells after 48 hrs by MTT assay; settings: MCF7, 48 h; outline: as §1
[3] = system: MDA-MB-231; assay: Cytotoxicity against human MDA-MB-231 cells after 48 hrs by MTT assay; settings: MDA-MB-231, 48 h; outline: as §1
[4] = system: HeLa; assay: Cytotoxicity against human HeLa cells after 48 hrs by MTT assay; outline: as §1

Row | SMILES | IC50 [1] | IC50 [2] | IC50 [3] | IC50 [4]
1 | COc1cccc2c1C(=O)c1c(O)c3c(c(O)c1C2=O)C[C@@](O)(C(C)=O)C[C@@H]3O[C@H]1C[C@H](N)[C@H](O)[C@H](C)O1 [DAUNORUBICIN HYDROCHLORIDE] | 0.44 µM | 0.22 µM | 0.25 µM | 0.32 µM
2 | C=C(CO)[C@@H]1CC[C@H]2[C@]3(CC[C@]4(C)[C@@H]([C@H](C)CCC=C(C)C)CC[C@@]24C)C[C@]13CCC(=O)O [SECAUBRYENOL] | > 100 µM | > 100 µM | > 100 µM | > 100 µM
3 | C=C1C(=O)O[C@@H]2C[C@@H]3[C@]4(CC[C@]5(C)[C@@H]([C@H](C)CC(=O)C=C(C)C)CC[C@@]35C)C[C@]4(CCC(=O)OC)[C@H]12 [SECAUBRYOLIDE] | 35 µM | 52 µM | 21 µM | 40 µM
4 | C=C(CO)[C@@H]1CC[C@H]2[C@]3(CC[C@]4(C)[C@@H]([C@H](C)CC[C@@H](O)C(C)(C)O)CC[C@@]24C)C[C@]13CCC(=O)O [SECAUBRYTRIOL] | > 100 µM | > 100 µM | > 100 µM | > 100 µM
